Results taken from ChEMBL document CHEMBL4837214, “Design, synthesis, and biological evaluation of novel tetrahydroprotoberberine derivatives to reduce SREBPs expression for the treatment of hyperlipidemia” (Eur J Med Chem, 2021).
The source made the active and inactive calls. The calls are words filed in the database; no cut-off is given here.

Key:
[1] = target: T1, Sterol regulatory element-binding protein 1 (Homo sapiens) (UniProt P36956); test: Induction of SREBP degradation in human HepG2 cells at 10 uM preincubated with cycloheximide for 1 hr followed by compound additon by Western blot analysis; assay type: cell-based
T1 sequence (whole entry): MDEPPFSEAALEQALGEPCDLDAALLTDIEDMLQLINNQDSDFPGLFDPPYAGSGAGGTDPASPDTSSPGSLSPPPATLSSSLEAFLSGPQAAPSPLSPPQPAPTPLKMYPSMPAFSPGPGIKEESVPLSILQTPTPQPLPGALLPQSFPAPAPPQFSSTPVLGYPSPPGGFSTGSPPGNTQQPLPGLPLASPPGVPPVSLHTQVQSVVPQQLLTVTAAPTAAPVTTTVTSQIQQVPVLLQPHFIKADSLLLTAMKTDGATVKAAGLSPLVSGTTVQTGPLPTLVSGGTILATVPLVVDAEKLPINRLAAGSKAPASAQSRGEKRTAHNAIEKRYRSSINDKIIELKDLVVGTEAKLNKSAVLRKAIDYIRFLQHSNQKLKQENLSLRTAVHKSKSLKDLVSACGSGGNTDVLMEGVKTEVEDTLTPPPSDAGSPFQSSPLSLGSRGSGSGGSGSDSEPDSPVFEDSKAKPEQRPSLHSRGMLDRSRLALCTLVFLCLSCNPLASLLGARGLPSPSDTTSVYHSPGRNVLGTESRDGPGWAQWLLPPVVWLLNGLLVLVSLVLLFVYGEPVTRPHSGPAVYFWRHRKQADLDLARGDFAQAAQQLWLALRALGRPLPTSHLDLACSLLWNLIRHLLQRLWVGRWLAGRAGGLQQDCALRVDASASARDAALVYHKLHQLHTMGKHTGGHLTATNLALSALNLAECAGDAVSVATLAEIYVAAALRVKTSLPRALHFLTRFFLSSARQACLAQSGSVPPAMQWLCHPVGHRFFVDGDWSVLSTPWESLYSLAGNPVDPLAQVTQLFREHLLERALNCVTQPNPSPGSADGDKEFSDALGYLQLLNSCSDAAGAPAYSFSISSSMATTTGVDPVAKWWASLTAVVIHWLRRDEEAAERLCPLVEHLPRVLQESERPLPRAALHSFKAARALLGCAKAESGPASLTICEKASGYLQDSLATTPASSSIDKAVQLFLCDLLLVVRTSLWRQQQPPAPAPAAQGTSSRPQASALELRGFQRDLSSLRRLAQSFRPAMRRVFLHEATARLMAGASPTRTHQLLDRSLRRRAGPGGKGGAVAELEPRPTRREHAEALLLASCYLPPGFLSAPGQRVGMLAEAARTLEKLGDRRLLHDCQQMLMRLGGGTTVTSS
Outline: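 HepG2 cells pretreated 1 h with cycloheximide at […]. Medium then switched to cycloheximide plus vehicle or compound at […] for varying times. SREBP decay rate followed by Western blot of lysates.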

[2] = system: HepG2; test: Cytotoxicity against human HepG2 cells assessed as reduction in cell viability at 10 uM after 24 hrs by CCK8 assay; assay type: functional
[3] = system: HepG2; test: Down regulation of intracellular TG level in human HepG2 cells at 10 uM measured after 24 hrs; assay type: functional, cell-based
Outline: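 HepG2 cells grown in six-well plates and exposed 24 h to compound at […]. Cells collected in PBS and sonicated (5 s on, 10 s off, 60 s total). Total cholesterol or triglyceride measured with a colorimetric determination kit.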

[4] = Toxicity in C57BL/6J mouse assessed as reduction in liver weight at 170 to 340 mg/kg, po measured every week for 6 weeks; assay type: organism-based; conditions: in vivo, 1008 h, dose 170-340 mg/kg
Outline: (§1)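 Male C57BL/6J mice, six weeks old, fed a 45%-fat diet (HFD) for 15 weeks; chow-fed mice served as controls. Obese mice were randomized to vehicle (0.1% w/v CMC-Na) or 170 or 340 mg/kg, gavaged daily for 6 weeks while diet continued. Body weight, food intake, organ weights, serum lipids, tissue histology (H&E, Oil red O), liver SREBP blots and liver qPCR followed.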

[5] = system: HepG2; test: Down regulation of SCD gene expression in human HepG2 cells by qRT-PCR analysis; assay type: functional, cell-based
[6] = target: T1, Sterol regulatory element-binding protein 1 (Homo sapiens); test: Induction of SREBP degradation in human HepG2 cells at 10 uM preincubated with MG-132 for 1 hr followed by compound additon and measured after 4 hrs by Western blot analysis; assay type: cell-based
Outline: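 HepG2 cells pretreated 1 h with MG-132 at […]. Medium then switched to MG-132 plus vehicle or compound at […] for 4 h. SREBPs detected in lysates by Western blot.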

[7] = target: T1, Sterol regulatory element-binding protein 1 (Homo sapiens); test: Induction of SREBP degradation expressed in human HEK293T cells assessed as increase in SREBP ubiquitination at 10 uM after 24 hrs by Western blot analysis; assay type: cell-based
Outline: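 293T cells seeded at 3×10⁶ per dish and transfected next day with flag-SREBP1 or flag-SREBP2 plus HA-ubiquitin. On day 2 medium replaced with DMSO or compound. On day 3 cells lysed in IP buffer and cleared at 12,000 rpm, 4 °C. Supernatant immunoprecipitated overnight at 4 °C with flag antibody or IgG. Ubiquitylated SREBPs detected by Western blot.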

[8] = Tmax in Sprague-Dawley rat at 10 mg/kg, po measured upto 24 hrs by LC-MS/MS analysis; assay type: ADME, organism-based; conditions: in vivo
Outline: (§2)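 Six SD rats split into two groups of three, dosed 1 mg/kg IV or 10 mg/kg orally. IV blood drawn at 2, 5, 15, 30 min and 1, 2, 4, 6, 8, 12 h. Oral blood drawn at 5, 15, 30 min and 1, 2, 4, 6, 8, 12, 24 h. Serum drug measured by LC/MS/MS. Parameters are the average of three runs.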

[9] = Clearance in Sprague-Dawley rat at 1 mg/kg, iv measured upto 12 hrs by LC-MS/MS analysis; assay type: ADME, organism-based; conditions: in vivo; outline: as §2
[10] = Toxicity in high fat diet-induced C57BL/6J mouse assessed as change in heart morphology at 170 to 340 mg/kg, po administered for 6 weeks by H and E staining-based assay; assay type: organism-based; conditions: in vivo, 1008 h, dose 170-340 mg/kg; outline: as §1
[11] = Toxicity in high fat diet-induced C57BL/6J mouse assessed as change in kidney morphology at 170 to 340 mg/kg, po administered for 6 weeks by H and E staining-based assay; assay type: organism-based; conditions: in vivo, 1008 h, dose 170-340 mg/kg; outline: as §1
[12] = system: Mus musculus; test: Hypoglycemic activity in high fat diet-induced C57BL/6J mouse assessed as improvement in glucose tolerance at 170 to 340 mg/kg, po administered daily for 6 weeks and measured up to 120 mins by OGTT method; assay type: functional, organism-based; conditions: dose 170-340 mg/kg; outline: as §1
[13] = system: Mus musculus; test: Hypolipidemic activity in high fat diet-induced C57BL/6J mouse assessed as reduction in serum TC level at 170 to 340 mg/kg, po administered daily for 6 weeks; assay type: functional, organism-based; conditions: dose 170-340 mg/kg; outline: as §1
[14] = system: Mus musculus; test: […] activity in high fat diet-induced C57BL/6J mouse assessed as reduction in ACC mRNA level in liver at 170 to 340 mg/kg, po administered daily for 6 weeks by qRT-PCR analysis; assay type: functional, organism-based; conditions: dose 170-340 mg/kg; outline: as §1
[15] = system: Mus musculus; test: Hypolipidemic activity in high fat diet-induced C57BL/6J mouse assessed as reduction in cell size of WAT at 170 to 340 mg/kg, po administered daily for 6 weeks by H and E staining based assay; assay type: functional, organism-based; conditions: dose 170-340 mg/kg; outline: as §1

- Activity [1]: Active
- Activity [6]: inactive
- Activity [7]: Active
- Tmax [8]: 6.67 h
- clearance [9]: 25.8 mL/min/kg
Structure (SMILES): COc1ccc2c(c1OCC1CCCCC1)CN1CCc3cc4c(cc3C1C2)OCO4 (stereo not given)
- Activity [2]: 93%
- Activity [3]: Active
- Activity [4]: Toxic
- Activity [5]: Active
- Activity [10]: Non-Toxic
- Activity [11]: Non-Toxic
- Activity [12]: Active
- Activity [13]: Active
- Activity [14]: Active
- Activity [15]: Active
